The target of data set [1] is T1, 5-hydroxytryptamine receptor 1A (Homo sapiens, UniProt P08908).
T1 sequence (P08908 whole entry): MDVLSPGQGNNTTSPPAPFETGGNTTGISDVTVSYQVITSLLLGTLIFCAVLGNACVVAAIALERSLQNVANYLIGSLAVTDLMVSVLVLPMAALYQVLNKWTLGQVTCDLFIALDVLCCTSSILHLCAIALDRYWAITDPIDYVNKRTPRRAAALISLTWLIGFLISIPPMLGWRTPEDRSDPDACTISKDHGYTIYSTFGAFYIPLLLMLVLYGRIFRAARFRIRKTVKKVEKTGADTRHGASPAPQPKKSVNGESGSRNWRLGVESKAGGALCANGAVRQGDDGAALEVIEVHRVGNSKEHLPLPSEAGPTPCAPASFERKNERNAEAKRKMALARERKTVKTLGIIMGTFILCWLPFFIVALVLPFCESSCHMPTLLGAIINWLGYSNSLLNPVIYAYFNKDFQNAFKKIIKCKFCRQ
Nature of the data set: Displacement of [3H]8-OH-DPAT from human 5HT1A receptor expressed in CHO cell membranes after 1.5 hrs by liquid scintillation counting method. The procedure, abridged:
(§1)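 Ki determination by radioligand displacement in triplicate. Reference radioligands: [3H]5-HT for 5-HT1E, [3H]8-OH-DPAT for 5-HT1A, [3H]GR127543 for 5-HT1B, [3H]LY278584 for 5-HT3.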
In general terms: Loss of bound radioactivity is the signal in a displacement assay; it reports binding, not function.

For data set [2], the target named is 5-hydroxytryptamine receptor 1B (Homo sapiens, UniProt P28222). The experiment in a line: Displacement of [3H]GR127543 from human 5HT1B receptor expressed in HEK cell membranes after 1.5 hrs by liquid scintillation counting method. Put shortly: as §1
5-hydroxytryptamine receptor 1B, sequence (P28222 whole entry): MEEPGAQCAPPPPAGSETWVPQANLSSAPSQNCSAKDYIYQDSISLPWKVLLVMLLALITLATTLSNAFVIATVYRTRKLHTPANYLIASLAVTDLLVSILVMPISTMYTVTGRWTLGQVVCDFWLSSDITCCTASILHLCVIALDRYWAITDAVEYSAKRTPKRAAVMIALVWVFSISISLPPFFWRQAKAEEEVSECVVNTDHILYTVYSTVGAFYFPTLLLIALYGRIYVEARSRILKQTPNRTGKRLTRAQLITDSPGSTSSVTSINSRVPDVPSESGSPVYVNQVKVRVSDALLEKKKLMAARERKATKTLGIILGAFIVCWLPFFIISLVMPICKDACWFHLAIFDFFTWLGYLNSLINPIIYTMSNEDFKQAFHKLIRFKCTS
Data set [3] addresses 5-hydroxytryptamine receptor 1E (Homo sapiens, UniProt P28566). The experiment in a line: Displacement of [3H]5-HT from human 5HT1E receptor expressed in HEKT cell membranes after 1.5 hrs by liquid scintillation counting method. The procedure, abridged: as §1
Data set [4] concerns the target 5-hydroxytryptamine receptor 2A (Homo sapiens, UniProt P28223). The experiment in a line: Displacement of [3H]ketanserin from human 5HT2A receptor expressed in HEKT cell membranes after 1.5 hrs by liquid scintillation counting method. The class given is cell-based.
Data set [5] concerns the target T2, 5-hydroxytryptamine receptor 2B (Homo sapiens, UniProt P41595). The experiment in a line: Displacement of [3H]LSD from human 5HT2B receptor expressed in HEK cells membranes after 1.5 hrs by liquid scintillation counting method. The class given is cell membranes.
In data set [6] the target is T3, 5-hydroxytryptamine receptor 2C (Homo sapiens, UniProt P28335).
T3 sequence (P28335 whole entry): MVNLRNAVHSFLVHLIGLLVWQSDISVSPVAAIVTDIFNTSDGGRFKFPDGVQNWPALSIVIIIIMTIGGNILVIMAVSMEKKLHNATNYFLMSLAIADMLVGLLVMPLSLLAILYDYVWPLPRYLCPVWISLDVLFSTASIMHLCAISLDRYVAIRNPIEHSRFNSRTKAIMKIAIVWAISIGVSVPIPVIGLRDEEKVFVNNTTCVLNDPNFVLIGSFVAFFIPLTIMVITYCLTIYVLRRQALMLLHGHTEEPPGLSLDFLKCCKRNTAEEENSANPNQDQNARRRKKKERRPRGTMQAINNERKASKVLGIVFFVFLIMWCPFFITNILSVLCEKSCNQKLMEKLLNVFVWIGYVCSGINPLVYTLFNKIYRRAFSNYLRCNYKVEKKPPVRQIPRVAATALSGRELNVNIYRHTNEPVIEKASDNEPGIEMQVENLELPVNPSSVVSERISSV
Nature of the data set: Displacement of [3H]LSD from human 5HT2C receptor expressed in HEKT cell membranes after 1.5 hrs by liquid scintillation counting method.

In data set [7] the target is T4, 5-hydroxytryptamine receptor 3A (Homo sapiens, UniProt P46098).
T4 sequence (P46098 whole entry): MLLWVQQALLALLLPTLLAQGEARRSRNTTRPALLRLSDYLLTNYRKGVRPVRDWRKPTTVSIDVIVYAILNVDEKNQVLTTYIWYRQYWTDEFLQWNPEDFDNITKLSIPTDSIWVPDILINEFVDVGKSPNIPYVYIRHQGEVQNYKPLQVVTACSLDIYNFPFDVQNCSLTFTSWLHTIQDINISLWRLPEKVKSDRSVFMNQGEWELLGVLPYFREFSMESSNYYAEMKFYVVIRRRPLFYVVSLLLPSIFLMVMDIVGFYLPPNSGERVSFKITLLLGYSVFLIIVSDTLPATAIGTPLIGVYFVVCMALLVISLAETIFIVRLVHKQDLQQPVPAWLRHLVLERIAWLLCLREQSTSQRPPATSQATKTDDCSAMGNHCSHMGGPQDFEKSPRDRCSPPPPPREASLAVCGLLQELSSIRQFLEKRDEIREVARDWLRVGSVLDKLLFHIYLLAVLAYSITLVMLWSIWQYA
Nature of the data set: Displacement of [3H]LY278584 from human 5HT3 receptor expressed in HEKT cell membranes after 1.5 hrs by liquid scintillation counting method.

In data set [8] the target is T2, 5-hydroxytryptamine receptor 2B. The experiment in a line: Ratio of IC50 for antagonist activity at recombinant human 5-HT2B receptor in presence of human serum albumin to IC50 for antagonist activity at recombinant human 5-HT2B receptor in absence of human serum albumin. The procedure, abridged: (§2)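 IC50 was measured in the CHO-K1/5-HT2B calcium-flux assay twice, once in buffer alone and once with 4% HSA added. The ratio compares the IC50 with HSA to the IC50 without it. Run in triplicate.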

The species named for a further data set is Homo sapiens. Nature of the data set: Selectivity ratio of Ki for human 5HT1B receptor to Ki for human 5HT2B receptor. The procedure, abridged:
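Ki values from radioligand displacement run in triplicate, using [3H]GR127543 for 5-HT1B and [3H]LSD for 5-HT2B. The ratio compares the 5-HT1B Ki to the 5-HT2B Ki.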

Data set [9] has as its target T2, 5-hydroxytryptamine receptor 2B. Nature of the data set: Antagonist activity at recombinant human 5-HT2B receptor expressed in CHOK1 cells assessed as inhibition of serotonin-induced calcium flux at 1 to 10 uM preincubated for 60 mins at 37 degC followed by incubation at room temperature for 15 mins and subsequent addition of serotonin and measured for 100 secs by fluorescence assay relative to control. It is filed as functional, cell-based. Put shortly: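 Calcium-flux functional assay in CHO-K1 cells stably expressing 5-HT2B. Compounds were screened at 10 μM and 1 μM, and the value is % inhibition of 5-HT2B activity. Run in triplicate.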

The target is the same in data set [10]. Nature of the data set: Antagonist activity at recombinant human 5-HT2B receptor expressed in CHOK1 cells assessed as inhibition of serotonin-induced calcium flux preincubated for 60 mins at 37 degC followed by incubation at room temperature for 15 mins and subsequent addition of serotonin and measured for 100 secs by fluorescence assay. It is filed as functional, cell-based. Put shortly: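 5-HT2B antagonist IC50 came from a dose-response curve in a calcium-flux assay in the CHO-K1/5-HT2B cell line. Run in triplicate.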
Background: Calcium assays in cells follow changes in intracellular calcium, usually with a dye or a luminescent sensor.

The target is the same in data set [11]. The experiment in a line: Antagonist activity at recombinant human 5-HT2B receptor expressed in CHOK1 cells assessed as inhibition of serotonin-induced calcium flux preincubated for 60 mins at 37 degC followed by incubation at room temperature for 15 mins and subsequent addition of serotonin and measured for 100 secs in presence of human serum albumin by fluorescence assay. The class given is functional, cell-based. Put shortly: as §2

Data set [12] is described as follows: Half life of compound in fasted state simulated gastric fluid at pH 1.6. The class given is ADME.
A short description of data set [13]: Half life of compound in fasted state simulated intestinal fluid at pH 6.5. The class given is ADME.
The nature of data set [14]: Metabolic stability in human plasma assessed as compound remaining measured after 120 mins. The class given is ADME, cell-free. To be noted: read-out: Stability.
Data set [15] can be described thus: Apparent permeability across apical side to basolateral side in human Caco2 cells. It is filed as ADME, cell-based. Conditions: Caco-2. A general note: Passage across Caco-2 layers is used to estimate intestinal permeability.
Data set [16] is described as follows: Apparent permeability across basolateral side to apical side in human Caco2 cells. It is filed as ADME, cell-based. To be noted: Caco-2.
Data set [17] in a line: Half life in rat liver microsomes. It is filed as ADME, microsome.
Another data set relates to HepG2. Nature of the data set: Cytotoxicity against human HepG2 cells by MTT assay. The class given is cell-based.

The structures appear in SMILES notation.

5-hydroxytryptamine receptor 2A, sequence (P28223 whole entry): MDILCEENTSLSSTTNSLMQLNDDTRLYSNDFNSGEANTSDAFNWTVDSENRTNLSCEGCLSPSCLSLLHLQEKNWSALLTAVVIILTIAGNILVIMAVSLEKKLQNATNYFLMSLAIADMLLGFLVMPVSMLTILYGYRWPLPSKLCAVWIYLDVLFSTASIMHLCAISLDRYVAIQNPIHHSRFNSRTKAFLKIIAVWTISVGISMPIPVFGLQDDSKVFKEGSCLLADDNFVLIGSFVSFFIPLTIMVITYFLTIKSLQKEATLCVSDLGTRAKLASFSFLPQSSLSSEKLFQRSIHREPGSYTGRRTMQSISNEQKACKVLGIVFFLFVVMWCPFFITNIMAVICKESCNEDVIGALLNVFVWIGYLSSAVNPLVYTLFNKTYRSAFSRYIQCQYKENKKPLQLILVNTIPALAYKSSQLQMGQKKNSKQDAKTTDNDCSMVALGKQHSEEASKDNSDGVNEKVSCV
5-hydroxytryptamine receptor 1E, sequence (P28566 whole entry): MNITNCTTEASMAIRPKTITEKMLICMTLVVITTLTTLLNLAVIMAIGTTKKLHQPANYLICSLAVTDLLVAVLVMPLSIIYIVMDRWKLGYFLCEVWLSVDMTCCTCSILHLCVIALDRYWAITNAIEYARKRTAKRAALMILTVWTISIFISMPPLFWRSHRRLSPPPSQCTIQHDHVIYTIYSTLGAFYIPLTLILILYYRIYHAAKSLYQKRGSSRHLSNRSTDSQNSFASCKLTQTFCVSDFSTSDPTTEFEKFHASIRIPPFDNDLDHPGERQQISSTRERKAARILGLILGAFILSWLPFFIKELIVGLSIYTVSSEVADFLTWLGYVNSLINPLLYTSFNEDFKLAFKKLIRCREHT
T2 sequence (P41595 whole entry): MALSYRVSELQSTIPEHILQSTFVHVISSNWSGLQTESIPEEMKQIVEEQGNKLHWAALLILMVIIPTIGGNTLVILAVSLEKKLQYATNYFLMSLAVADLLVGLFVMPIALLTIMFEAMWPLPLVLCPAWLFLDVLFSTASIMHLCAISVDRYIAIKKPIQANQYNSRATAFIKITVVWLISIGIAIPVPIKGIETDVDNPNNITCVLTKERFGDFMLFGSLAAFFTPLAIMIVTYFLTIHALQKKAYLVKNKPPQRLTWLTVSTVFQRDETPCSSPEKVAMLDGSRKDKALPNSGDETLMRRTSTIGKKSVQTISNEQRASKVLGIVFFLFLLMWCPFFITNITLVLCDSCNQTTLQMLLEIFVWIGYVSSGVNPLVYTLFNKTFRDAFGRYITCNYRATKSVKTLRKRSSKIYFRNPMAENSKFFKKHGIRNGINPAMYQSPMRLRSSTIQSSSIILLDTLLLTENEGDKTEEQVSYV

The term Ki denotes a measure of affinity in units of concentration, obtained from inhibition or displacement. A low value points to higher affinity. As to `O=C(NCCc1c[nH]c2ccccc12)C1CCN(C(=O)c2ccccc2)CC1`, the Ki in [1] is 5.4 µM; in data set [2], 7.6 µM; in [3], above 10 µM; in [4] it was 5.69 µM; in data set [5], 0.0793 µM; in data set [6], 0.749 µM. Besides, the Ki in data set [7] is above 10 µM.

On to `CC(C)c1cc(-c2ccc(F)c3ccccc23)nc(N)n1`, for which the Ratio IC50 in data set [8] was 27.

In turn, `Cc1nc2sccn2c(=O)c1CCN1CCC(=C(c2ccc(F)cc2)c2ccc(F)cc2)CC1` [RITANSERIN] displayed a Ki in data set [6] of 0.0019 µM.

For the compound `Cc1cc2c(cc1Cl)N(C(=O)Nc1ccnc3ccccc13)CC2`, in data set [8], the Ratio IC50 was found to be 50.

As to `O=C(NCc1ccccc1)C1CCN(C(=O)c2ccc(-c3ccccc3)cc2)CC1`, the inhibition constant Ki in [1] was 9.39 µM; in [2], 8.59 µM; in [3], above 10 µM; in data set [4], 6.79 µM; in data set [5] it was 0.569 µM; in [6] it was 0.986 µM. The compound also gave a Ki in data set [7] above 10 µM. Further, the Ratio Ki in the data set filed under Homo sapiens was 15.

Regarding `O=C(c1ccc(-c2ccccc2)cc1)N1CCC(c2nc3ccccc3[nH]2)CC1`, the Ratio IC50 in data set [8] amounted to 500.

As usually defined, the inhibition is the share of the control response that was lost under treatment. As usually defined, the IC50 is the concentration that gives 50% inhibition. For orientation: half-life means how long it takes for the measured level to halve. A low value points to rapid decline. For orientation: Papp A→B means the apparent permeability from the apical to the basolateral side of a cell layer. By Papp B→A is commonly meant how fast a substance crosses the layer from the basolateral side. With `O=C(NCCc1c[nH]c2ccccc12)C1CCN(C(=O)c2ccc(-c3ccccc3)cc2)CC1`, the inhibition in data set [9] is above 95%. Further, the IC50 was 0.0141 µM in data set [10], 0.0187 µM in [11] and above 50 µM in the data set on HepG2. Moreover, the Ki was 0.603 µM in [1]; 3.41 µM in [2]; above 10 µM in data set [3]; 2.46 µM in data set [4]; 0.0045 µM in data set [5]; 0.473 µM in [6]. Besides, the Ki in data set [7] is above 10 µM. Further, the half-life in data set [12] was 4.32 h; in data set [13], above 8.33 h; in data set [17] it was 2.98 h. In addition, the remaining at 2 h in [14] was 97.4%. The Papp A→B in data set [15] came out at 16.3 ×10⁻⁶ cm/s. Besides, the Papp B→A in [16] is 32.8 ×10⁻⁶ cm/s.

Values taken from ChEMBL document CHEMBL4257536, “Pharmacophore-based tailoring of biphenyl amide derivatives as selective 5-hydroxytryptamine 2B receptor antagonists” (Medchemcomm, 2018).
